Bioassay records (PubChem)
LEDGF integ inh = blockers of LEDGF/p75-dependent integrase strand transfer – biochemical, TR-FRET, high throughput, primary screen; HIV-1 integrase (with human LEDGF/p75); inhibition, % at 3.7 µM; hit rate 0.64% among 370,000; TR-FRET IN-LEDGF/p75 DNA integration, Eu/Cy5;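 active means inhibition above the screen-wide mean plus 3 SD, cut at about 13% in these data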;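 further: signal is the Cy5 over europium emission ratio at 671 and 618 nm; 0% = plate median of compound wells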
DDE Tn7 FP inh = inhibitors of Tn7 peptide binding to fibrin DD(E), primary screen, biochemical, fluorescence polarization, human fibrin, Tn7 probe; FP displacement of FITC-Tn7 peptide from fibrin DD(E); 0% = median of compound wells per plate; inhibition, % at 8.3 µM; hit rate 0.13% among 370,000; AID 720508, 2013;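 active means inhibition above the mean of compounds falling within the control limits plus 3 SD of them, cut at about 14% in these data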;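 further: 0% = plate median of compound wells and 100% = 10 µM Aha-Tn7 peptide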
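Assay system: Fibrin-DD(E) protein isolated from polymerized human fibrin clots; read-out basis: percent inhibition; medium: Tris/NaCl/CaCl2 buffer, pH 7.8; signal: FP measurement; incubation: 10 min plus 3 h, room temperature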
TDP2 inh = human TDP2 enzyme inhibitors, primary screen, biochemical, epi absorbance, recombinant enzyme. Tyrosyl-DNA phosphodiesterase 2 (Homo sapiens), O95551. hit rate 0.34% among 370,000. inhibition, % at 12.8 µM. AID 720702, 2013. T5PNP hydrolysis, p-nitrophenol absorbance 415 nm;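 active means inhibition above the mean of all tested compounds plus 3 SD, set per campaign, cut at about 25% in these data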;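 further: 0% = DMSO with enzyme and 100% = buffer with substrate but no TDP2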
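System – recombinant human TDP2 · Amount – 120 nM TDP2 per well · Buffer or medium – Mg2+-containing Tris-HCl buffer, pH 7.5 · Reagent – T5PNP substrate, 5 mM · Dosing – 12.8 µM single point, 1% DMSO · Incubation – 2 h at 37 °C · Measured by – epi absorbance · Read-out basis – percent inhibition · Benchmarks – high control without enzyme, low control DMSO plus TDP2 · Repeats – singlicate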
MBD2 DNA inh = inhibitors of MBD2 binding to methylated DNA, primary screen, biochemical, TR-FRET, DNA-binding domain, human. AID 686964, 2013. hit rate 0.31% among 370,000. MBD2 binding to methylated oligonucleotide. Methyl-CpG-binding domain protein 2 (Homo sapiens), Q9UBB5. inhibition, % at 4.4 µM; in the data active means inhibition above about 13%
UHRF1 MBD2 ctr = UHRF1 methylated DNA binding inhibitors, primary screen, counter-screen for MBD2 inhibitor project, biochemical, TR-FRET, human UHRF1, single concentration. E3 ubiquitin-protein ligase UHRF1 (Homo sapiens), Q96T88. UHRF1 binding to methylated oligo. inhibition, % at 4.4 µM. hit rate 0.75% among 370,000; in the data active means inhibition above about 21%;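 further: UHRF1 SRA domain binding a hemimethylated CpG hairpin DNA probe; 0% = median of test compound wells and 100% = reference inhibitor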
DDE Tn6 FP inh = inhibitors of Tn6 peptide binding to fibrin DD(E), primary screen, biochemical, fluorescence polarization, human fibrin, Tn6 probe; Fibrinogen beta chain (Homo sapiens), P02675; Fibrin DD(E) TRITC-Tn6 fluorescence polarization displacement; inhibition, % at 8.3 µM; hit rate 0.21% among 370,000; AID 720509, 2013;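 active means inhibition above a per-campaign cutoff: mean of compounds within control limits plus 3 SD, cut at about 15% in these data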;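 further: 0% = median of all compound wells on the plate and 100% = blocking peptide control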
DDE Tn6 FP ctr = counter-screen for inhibitors of Tn6 peptide binding to fibrin DD(E); shares compounds with DDE Tn6 FP inh; hit rate 2% among 680; inhibition, % at 8.3 µM; TRITC-Tn6 fluorescence polarization displacement; 0% = median of compound wells, not DMSO; AID 720621;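 active means inhibition above the mean of test compounds lying between the control limits plus 3 SD of those, cut at about 14% in these data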;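 further: 0% = median of compound wells and 100% = wells with Aha-Tn7 blocking peptide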
DDE Tn6 confirm = inhibitors of Tn6 peptide binding to fibrin DD(E), confirmation, biochemical, fluorescence polarization, human fibrin, Tn6 probe; AID 720631, 2013; shares compounds with DDE Tn6 FP inh; inhibition, % at 8.3 µM; FP displacement of TRITC-Tn6 peptide from DD(E); 0% = per-plate median of test wells; hit rate 10% among 680;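 active means inhibition above the mean of compounds lying within the control limits plus 3 SD, cut at about 16% in these data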;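 further: 100% = high control wells holding a competing inhibitor peptide at 10 µM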
Numbers without * were called inactive; nt = no result given. An excerpt weighted towards active compounds, which were near 1.9% of everything screened.

SMILES	LEDGF integ inh	DDE Tn7 FP inh	TDP2 inh	MBD2 DNA inh	UHRF1 MBD2 ctr	DDE Tn6 FP inh	DDE Tn6 FP ctr	DDE Tn6 confirm
Cc1cc(=O)oc2cc(OCc3c(F)cccc3Cl)ccc12	7	-6	0	0	0	3	nt	nt
O=C(NCCS(=O)(=O)N1CCN(c2ccccc2F)CC1)c1cccs1	-1	9	-10	5	1	17*	6	-4
CC1=NN(c2ccccc2)C(=O)/C1=C/N(C)C	-3	-2	10	0	-9	0	nt	nt
CCn1c(=S)[nH]c2ccccc21	3	-1	0	0	0	16*	-5	-15
CCCCn1c(N)c(N(CCOC)C(=O)c2ccc(NC3CC3)c([N+](=O)[O-])c2)c(=O)[nH]c1=O	0	1	-7	-7	-3	0	nt	nt
COc1ccc(CC(=O)OCC(=O)N2CCCC(C)C2)cc1 (centres undefined)	-1	-2	10	2	-1	15*	-4	-8
C[C@@H]1CN(c2ccc(N3CCNC[C@H]3C)cc2C#N)C[C@H](C)O1	-3	5	8	3	-6	3	nt	nt
Cc1cccc(NC(=O)NCc2ccc3c(c2)cc(C)n3C)c1	-1	-5	1	-1	-4	46*	0	9
O=C(CSc1ccc(-c2nc3ccccc3[nH]2)cn1)Nc1ccc(S(=O)(=O)NC2CC2)cc1	-2	-4	-1	2	0	182*	9	-12
CC(=O)N1CCSc2ccc(S(=O)(=O)NCCc3cccc(C)c3)cc21	1	0	-23	-1	1	16*	-1	-2
Cc1cc(C)c(S(=O)(=O)NCCn2c(C)cc3ccccc32)c(C)c1	7	-8	0	2	3	56*	-4	23*
CCCCc1c(-c2ccccc2OC)ncn1Cc1cccc(C)c1	4	5	-3	-7	0	-3	nt	nt
O=C1CCCC(O)=C1N=Nc1c(Cl)cc(C(F)(F)F)cc1Cl	-3	1	-4	5	2	43*	-2	-9
O=C(CSc1nc2ccccc2[nH]1)Nc1nc(-c2ccc(Br)cc2)cs1	5	-1	2	3	4	41*	2	-5
O=C(c1coc(=O)c(Br)c1)N1CCOCC1	0	3	-6	-2	-2	18*	-2	-4
COc1cc(C2C(C#N)=C(N)OC3=C2C(=O)CC(C)(C)C3)c([N+](=O)[O-])cc1OC (centres undefined)	-1	-6	0	-7	-7	4	nt	nt
N#Cc1ccc2nc(-c3ccc(CN4CCC5(CC4)CNc4ccccc45)cc3)c(-c3ccccc3)nc2c1	3	-5	-14	3	2	1	nt	nt
Cc1cc(C)cc(OCC(=O)NNC(=O)C2CCCO2)c1 (centres undefined)	6	-4	-3	-3	-1	-2	nt	nt
